Experimental data as given in ChEMBL document CHEMBL4425103, “Diving into the Water: Inducible Binding Conformations for BRD4, TAF1(2), BRD9, and CECR2 Bromodomains” (J Med Chem, 2016).

Columns and labels:
[1] = target: T1, Transcription intermediary factor 1-alpha (Homo sapiens, UniProt O15164); test: Binding affinity to human partial length TRIM24 expressed in bacterial expression system by BROMOscan assay
T1 sequence (O15164 whole entry): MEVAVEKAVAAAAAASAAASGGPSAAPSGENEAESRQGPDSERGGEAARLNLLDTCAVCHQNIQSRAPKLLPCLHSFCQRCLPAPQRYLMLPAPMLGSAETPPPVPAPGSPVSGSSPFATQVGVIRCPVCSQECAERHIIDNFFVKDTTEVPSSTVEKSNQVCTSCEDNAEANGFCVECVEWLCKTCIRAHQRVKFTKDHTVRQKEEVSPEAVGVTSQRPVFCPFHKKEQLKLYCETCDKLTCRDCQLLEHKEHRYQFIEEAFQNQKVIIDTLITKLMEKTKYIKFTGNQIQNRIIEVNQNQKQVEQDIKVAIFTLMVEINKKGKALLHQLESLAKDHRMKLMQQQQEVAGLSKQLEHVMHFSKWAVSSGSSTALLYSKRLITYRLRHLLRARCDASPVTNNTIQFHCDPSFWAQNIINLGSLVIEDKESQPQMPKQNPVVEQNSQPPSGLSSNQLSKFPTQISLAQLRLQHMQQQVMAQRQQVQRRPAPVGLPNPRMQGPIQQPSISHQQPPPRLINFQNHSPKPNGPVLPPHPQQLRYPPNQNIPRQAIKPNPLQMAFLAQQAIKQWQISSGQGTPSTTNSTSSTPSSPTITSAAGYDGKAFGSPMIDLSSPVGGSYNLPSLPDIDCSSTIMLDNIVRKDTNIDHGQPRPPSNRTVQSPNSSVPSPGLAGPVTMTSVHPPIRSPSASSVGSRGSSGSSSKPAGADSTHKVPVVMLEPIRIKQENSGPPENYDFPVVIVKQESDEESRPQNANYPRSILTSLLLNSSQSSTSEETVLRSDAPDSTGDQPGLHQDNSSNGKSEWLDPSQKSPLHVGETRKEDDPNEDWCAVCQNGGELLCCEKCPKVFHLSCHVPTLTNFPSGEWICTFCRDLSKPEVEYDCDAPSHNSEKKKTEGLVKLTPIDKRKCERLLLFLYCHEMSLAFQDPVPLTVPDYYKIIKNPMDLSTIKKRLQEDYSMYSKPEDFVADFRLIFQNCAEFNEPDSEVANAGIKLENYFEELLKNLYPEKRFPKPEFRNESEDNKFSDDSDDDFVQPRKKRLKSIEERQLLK

[2] = target: SWI/SNF-related matrix-associated actin-dependent regulator of chromatin subfamily A member 4 (Homo sapiens, UniProt P51532); test: Binding affinity to human partial length SMARCA4 expressed in bacterial expression system by BROMOscan assay
Sequence of SWI/SNF-related matrix-associated actin-dependent regulator of chromatin subfamily A member 4 (P51532 whole entry): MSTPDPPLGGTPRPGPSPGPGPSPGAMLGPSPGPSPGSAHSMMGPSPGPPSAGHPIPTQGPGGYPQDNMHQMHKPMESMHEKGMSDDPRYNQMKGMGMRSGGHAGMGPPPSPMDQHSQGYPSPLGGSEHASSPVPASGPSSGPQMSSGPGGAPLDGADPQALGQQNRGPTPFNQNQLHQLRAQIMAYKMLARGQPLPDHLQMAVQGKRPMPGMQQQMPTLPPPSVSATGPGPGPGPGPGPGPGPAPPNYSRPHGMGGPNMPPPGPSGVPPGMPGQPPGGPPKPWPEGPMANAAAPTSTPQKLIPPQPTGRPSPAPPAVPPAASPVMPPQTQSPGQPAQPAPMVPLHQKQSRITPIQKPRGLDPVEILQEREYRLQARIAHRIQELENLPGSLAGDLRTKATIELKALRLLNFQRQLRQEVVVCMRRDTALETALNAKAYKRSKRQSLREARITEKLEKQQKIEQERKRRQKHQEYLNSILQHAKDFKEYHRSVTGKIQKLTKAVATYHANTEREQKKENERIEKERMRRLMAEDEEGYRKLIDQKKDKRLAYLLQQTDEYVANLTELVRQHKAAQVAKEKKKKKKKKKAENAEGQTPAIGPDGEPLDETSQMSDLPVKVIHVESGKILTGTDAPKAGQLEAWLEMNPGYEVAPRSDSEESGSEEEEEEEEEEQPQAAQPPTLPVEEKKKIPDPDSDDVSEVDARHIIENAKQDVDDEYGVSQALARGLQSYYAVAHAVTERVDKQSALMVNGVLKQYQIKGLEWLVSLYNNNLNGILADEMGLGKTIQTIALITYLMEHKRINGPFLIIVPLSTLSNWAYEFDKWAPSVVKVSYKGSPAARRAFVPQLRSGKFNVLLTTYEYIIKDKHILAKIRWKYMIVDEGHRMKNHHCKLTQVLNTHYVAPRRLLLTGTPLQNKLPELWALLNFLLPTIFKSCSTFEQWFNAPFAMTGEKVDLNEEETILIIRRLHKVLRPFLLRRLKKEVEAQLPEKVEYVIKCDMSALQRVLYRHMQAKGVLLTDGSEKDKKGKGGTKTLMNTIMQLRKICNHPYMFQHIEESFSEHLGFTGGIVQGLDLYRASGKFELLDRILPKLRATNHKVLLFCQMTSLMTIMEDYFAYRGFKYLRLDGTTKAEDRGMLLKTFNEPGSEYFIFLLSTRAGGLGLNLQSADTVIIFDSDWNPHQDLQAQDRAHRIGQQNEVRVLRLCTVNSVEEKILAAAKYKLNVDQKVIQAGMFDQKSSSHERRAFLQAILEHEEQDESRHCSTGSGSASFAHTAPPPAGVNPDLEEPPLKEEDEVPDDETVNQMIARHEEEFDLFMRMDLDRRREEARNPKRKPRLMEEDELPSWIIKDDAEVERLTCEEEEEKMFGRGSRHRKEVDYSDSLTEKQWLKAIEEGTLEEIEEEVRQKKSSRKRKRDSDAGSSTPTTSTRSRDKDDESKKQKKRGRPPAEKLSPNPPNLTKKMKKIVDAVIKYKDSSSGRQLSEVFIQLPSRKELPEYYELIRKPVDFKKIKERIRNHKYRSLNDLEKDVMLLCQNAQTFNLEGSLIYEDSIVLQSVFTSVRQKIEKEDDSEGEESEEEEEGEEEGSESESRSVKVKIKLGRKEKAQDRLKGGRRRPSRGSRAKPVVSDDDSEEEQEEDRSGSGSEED

[3] = target: Histone acetyltransferase p300 (Homo sapiens, UniProt Q09472); test: Binding affinity to human partial length EP300 expressed in bacterial expression system by BROMOscan assay
Sequence of Histone acetyltransferase p300 (Q09472 whole entry, canonical isoform): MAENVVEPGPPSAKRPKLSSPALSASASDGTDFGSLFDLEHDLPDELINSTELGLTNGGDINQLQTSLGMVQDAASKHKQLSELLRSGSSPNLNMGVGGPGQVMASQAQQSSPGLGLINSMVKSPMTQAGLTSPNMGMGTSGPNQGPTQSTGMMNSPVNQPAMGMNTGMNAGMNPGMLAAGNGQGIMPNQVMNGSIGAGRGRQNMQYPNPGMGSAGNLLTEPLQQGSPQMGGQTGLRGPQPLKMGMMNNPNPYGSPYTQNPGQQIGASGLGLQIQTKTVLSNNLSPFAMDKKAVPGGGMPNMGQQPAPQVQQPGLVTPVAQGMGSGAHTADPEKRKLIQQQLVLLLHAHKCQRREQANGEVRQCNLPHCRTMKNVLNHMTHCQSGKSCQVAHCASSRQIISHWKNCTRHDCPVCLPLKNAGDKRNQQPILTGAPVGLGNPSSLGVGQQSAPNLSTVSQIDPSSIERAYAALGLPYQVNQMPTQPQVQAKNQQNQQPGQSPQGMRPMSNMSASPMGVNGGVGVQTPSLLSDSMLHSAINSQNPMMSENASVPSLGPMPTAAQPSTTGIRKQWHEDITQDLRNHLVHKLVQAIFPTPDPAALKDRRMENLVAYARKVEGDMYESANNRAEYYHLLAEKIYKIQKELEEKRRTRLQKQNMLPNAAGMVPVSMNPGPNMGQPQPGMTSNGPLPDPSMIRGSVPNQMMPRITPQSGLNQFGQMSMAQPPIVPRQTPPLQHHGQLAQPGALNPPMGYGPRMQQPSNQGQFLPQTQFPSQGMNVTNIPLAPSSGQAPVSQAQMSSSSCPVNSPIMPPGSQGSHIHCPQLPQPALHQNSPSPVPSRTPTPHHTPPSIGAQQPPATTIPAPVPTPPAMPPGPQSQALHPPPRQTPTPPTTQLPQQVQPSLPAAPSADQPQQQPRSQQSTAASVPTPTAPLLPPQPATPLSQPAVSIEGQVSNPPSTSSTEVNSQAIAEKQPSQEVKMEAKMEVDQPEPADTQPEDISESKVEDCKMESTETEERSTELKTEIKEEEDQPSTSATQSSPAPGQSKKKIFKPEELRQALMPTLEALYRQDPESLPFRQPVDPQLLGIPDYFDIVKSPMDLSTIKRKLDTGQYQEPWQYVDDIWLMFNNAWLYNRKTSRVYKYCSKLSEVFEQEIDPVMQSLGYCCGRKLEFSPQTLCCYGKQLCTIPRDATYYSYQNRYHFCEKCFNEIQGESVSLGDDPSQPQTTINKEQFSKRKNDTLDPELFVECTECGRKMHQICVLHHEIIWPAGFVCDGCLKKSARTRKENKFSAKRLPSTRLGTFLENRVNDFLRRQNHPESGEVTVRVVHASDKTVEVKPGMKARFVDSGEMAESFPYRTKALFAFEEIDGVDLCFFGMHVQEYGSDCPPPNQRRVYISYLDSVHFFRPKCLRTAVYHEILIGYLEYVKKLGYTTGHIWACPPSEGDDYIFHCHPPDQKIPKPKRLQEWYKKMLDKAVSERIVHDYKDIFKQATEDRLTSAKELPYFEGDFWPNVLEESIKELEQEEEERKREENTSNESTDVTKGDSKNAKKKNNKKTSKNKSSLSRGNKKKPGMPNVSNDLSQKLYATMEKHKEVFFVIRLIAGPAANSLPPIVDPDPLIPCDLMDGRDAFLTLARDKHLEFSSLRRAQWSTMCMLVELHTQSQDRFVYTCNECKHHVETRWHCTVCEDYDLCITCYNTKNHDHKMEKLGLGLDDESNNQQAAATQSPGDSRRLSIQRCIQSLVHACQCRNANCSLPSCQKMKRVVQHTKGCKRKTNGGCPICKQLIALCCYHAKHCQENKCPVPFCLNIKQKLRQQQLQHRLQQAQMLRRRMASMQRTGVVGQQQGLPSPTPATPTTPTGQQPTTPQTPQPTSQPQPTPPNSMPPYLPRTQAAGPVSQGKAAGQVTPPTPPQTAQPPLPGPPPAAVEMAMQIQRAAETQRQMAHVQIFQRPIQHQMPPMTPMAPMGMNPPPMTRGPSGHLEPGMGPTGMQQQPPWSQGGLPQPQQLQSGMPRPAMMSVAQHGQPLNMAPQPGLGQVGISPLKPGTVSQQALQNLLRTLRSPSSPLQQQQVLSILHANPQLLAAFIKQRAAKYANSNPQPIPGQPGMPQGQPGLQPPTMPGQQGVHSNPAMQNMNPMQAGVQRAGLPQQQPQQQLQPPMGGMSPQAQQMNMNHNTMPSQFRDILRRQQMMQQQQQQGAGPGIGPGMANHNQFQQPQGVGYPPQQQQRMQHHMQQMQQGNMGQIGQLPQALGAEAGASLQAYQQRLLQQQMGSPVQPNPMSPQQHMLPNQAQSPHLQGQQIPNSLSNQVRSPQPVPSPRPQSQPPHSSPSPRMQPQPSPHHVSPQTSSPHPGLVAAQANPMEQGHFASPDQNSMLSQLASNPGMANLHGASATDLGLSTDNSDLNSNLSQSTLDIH

[4] = species: Homo sapiens; test: Selectivity index, ratio of IC50 for recombinant His-tagged TAF1 isoform-1 (unknown origin) to IC50 for recombinant His-tagged CECR2 (unknown origin)
In short: (§1)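 Protein and then probe were added, 10 min each. Anti-His-europium (0.2 nM) plus SA-APC was read after 40 min. 10-point titrations (N=2), ≥2 independent runs, 4-parameter Hill fit. Index is the ratio of the two IC50s.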

[5] = species: Homo sapiens; test: Selectivity index, ratio of IC50 for recombinant His-tagged […] (unknown origin) to IC50 for recombinant His-tagged CECR2 (unknown origin); in short: as §1
[6] = species: Homo sapiens; test: Selectivity index, ratio of IC50 for recombinant His-tagged BRD4 bromodomain2 to IC50 for recombinant His-tagged CECR2 (unknown origin); in short: as §1
[7] = target: Chromatin remodeling regulator CECR2 (Homo sapiens, UniProt Q9BXF3); test: Inhibition of recombinant His-tagged CECR2 (unknown origin) using biotinylated ligand incubated for 10 mins by TR-FRET assay
[8] = target: Transcription initiation factor TFIID subunit 1 (Homo sapiens, UniProt P21675); test: Inhibition of recombinant His-tagged TAF1 isoform-2 (unknown origin) using biotinylated ligand incubated for 10 mins by TR-FRET assay
[9] = species: Homo sapiens; test: Selectivity index, ratio of IC50 for recombinant His-tagged BRPF1 (unknown origin) to IC50 for recombinant His-tagged CECR2 (unknown origin); in short: as §1

Kd [1] [nM]	Kd [2] [nM]	Kd [3] [nM]	Ratio IC50 [4]	Ratio IC50 [5]	Ratio IC50 [6]	IC50 [7] [nM]	IC50 [8] [nM]	Ratio IC50 [9]	SMILES
910	9000	270	–	–	–	–	–	–	CN(C)C(=O)c1cccc(-c2cn(C)c(=O)c3[nH]ccc23)c1
–	–	–	> 10	> 10	> 10	170	770	> 10	C=CCn1cc(-c2cccc(C(=O)N(C)C)c2)c2cc[nH]c2c1=O
